The record followed here is ChEMBL document CHEMBL1143957, “Inhibitory property of the Piper betel phenolics against photosensitization-induced biological damages” (Bioorg Med Chem, 2008).

Series [1] has as its system Liver. Put plainly: Protection against 30 mins photoirradiation-induced lipid peroxidation damage in rat liver mitochondria assessed as prevention of TBARS formation at 30 uM. Format: functional. An outline of the steps:
(§1)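 Rat liver mitochondria (0.5 mg protein/mL final) with methylene blue (50 µg/mL) and test agent in KH₂PO₄–KOH buffer pH 7.4, held at 37 °C and irradiated 30 min with a 100 W tungsten lamp (32.45 W m⁻²). TBARS were measured after 15 min boiling with TBA/TCA/EDTA/HCl reagent, centrifugation and A532 against a malonaldehyde standard. Unirradiated endogenous TBARS were subtracted. Results are % protection, mean ± SEM, n = 5.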

In series [2] the test system is Liver. The series is described as follows: Protection against 30 mins photoirradiation-induced lipid peroxidation damage in rat liver mitochondria assessed as prevention of TBARS formation at 60 uM. The class given is functional. An outline of the steps: as §1
The subject of series [3] is Liver. Put plainly: Protection against 30 mins photoirradiation-induced lipid peroxidation damage in rat liver mitochondria assessed as prevention of TBARS formation at 180 uM. Format: functional. An outline of the steps:
as §1

Series [4] deals with Liver. Put plainly: Protection against 30 mins photoirradiation-induced damage in rat liver mitochondria assessed as reduction of lipid hydroperoxide formation at 180 uM. Set-up: scale not given: the % may be the effect or the level left. Format: functional. An outline of the steps: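 Lipid hydroperoxide read-out: mitochondrial protein (0.5 mg/mL) plus methylene blue (50 µg/mL) with test agent at 180 µM added before a 30 min photo-irradiation. LOOH was quantified as absorbance at 560 nm. Mean ± SEM, n = 5.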

In series [5] the test system is Liver. Put plainly: Protection against 30 mins photoirradiation-induced lipid peroxidation damage in rat liver mitochondria assessed as prevention of TBARS formation at 2 mM. Format: functional. An outline of the steps: as §1
The subject of series [6] is Liver. Put plainly: Protection against photoirradiation-induced lipid peroxidation damage in rat liver mitochondria at 10 mM. Format: functional. An outline of the steps: as §1
In series [7] the test system is Liver. The series is described as follows: Protection against photoirradiation-induced lipid peroxidation damage in rat liver mitochondria at 100 mM. The class given is functional. An outline of the steps: as §1
Series [8] has as its system L929. The series is described as follows: Prevention of 15 mins photoirradiation-induced damage in mouse L929 cells assessed as survival at 9 uM by MTT assay. To be noted: L929, light or radiation study, 0.25 h, read-out: Activity. The class given is functional. An outline of the steps: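 L929 mouse fibroblasts (RPMI 1640, 10% heat-inactivated FCS, 37 °C, 5% CO₂) were seeded at 2 × 10⁴ cells/well, preincubated with test agent in serum-free RPMI for 2 h, then given methylene blue (9 or 18 µM) in PBS for 2 h. Cells were washed and exposed to a 100 W tungsten lamp at room temperature for 0–15 min, then grown in 10% FCS RPMI for 72 h. Viability was measured by MTT (0.5 mg/mL, 4 h), SDS lysis and A550; n = 5.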
On the technique in general: Tetrazolium assays rely on reduction of a dye to a coloured formazan, in cell work by metabolically active cells.

Series [9] relates to L929. Put plainly: Prevention of 5 mins photoirradiation-induced damage in mouse L929 cells assessed as survival at 10 uM by MTT assay. Format: functional. Conditions: L929, light or radiation study, read-out: Survival.
Series [10] has as its system L929. The series is described as follows: Prevention of 10 mins photoirradiation-induced damage in mouse L929 cells assessed as survival at 10 uM by MTT assay. The class given is functional. Conditions: L929, light or radiation study, read-out: Survival.
Series [11] relates to L929. The series is described as follows: Prevention of 15 mins photoirradiation-induced damage in mouse L929 cells assessed as survival at 10 uM by MTT assay. Format: functional. Conditions: L929, light or radiation study, 0.25 h, read-out: Survival.
Series [12] concerns L929. Put plainly: Prevention of 5 mins photoirradiation-induced damage in mouse L929 cells assessed as survival at 5 uM by MTT assay. Conditions: L929, light or radiation study, read-out: Survival. The class given is functional.
The test system of series [13] is L929. Put plainly: Prevention of 10 mins photoirradiation-induced damage in mouse L929 cells assessed as survival at 5 uM by MTT assay. Format: functional. Conditions: L929, light or radiation study, read-out: Survival.
The test system of series [14] is L929. The series is described as follows: Prevention of 15 mins photoirradiation-induced damage in mouse L929 cells assessed as survival at 5 uM by MTT assay. The class given is functional. Conditions: L929, light or radiation study, 0.25 h, read-out: Survival.
Series [15] in a line: Cytotoxicity against mouse L929 cells assessed as survival at 5 uM after 20 hrs by MTT method relative to control. Format: cell-based. Conditions: read-out: Survival.
Series [16] is described as follows: Cytotoxicity against mouse L929 cells assessed as survival at 10 uM after 20 hrs by MTT method relative to control. The class given is cell-based. To be noted: read-out: Survival.
Series [17] can be described thus: Cytotoxicity against mouse L929 cells assessed as survival at 20 uM after 20 hrs by MTT method relative to control. Format: cell-based. To be noted: read-out: Survival.
Series [18] in a line: Cytotoxicity against mouse L929 cells assessed as survival at 9 uM after 20 hrs by MTT method relative to control. Format: cell-based. To be noted: read-out: Survival.
Series [19] in a line: Cytotoxicity against mouse L929 cells assessed as survival at 18 uM after 20 hrs by MTT method relative to control. The class given is cell-based. To be noted: read-out: Survival.
Series [20] has as its system L929. Put plainly: Prevention of 5 mins photoirradiation-induced damage in mouse L929 cells assessed as survival at 18 uM by MTT assay. Format: functional. To be noted: L929, light or radiation study, read-out: Survival.
The test system of series [21] is L929. The series is described as follows: Prevention of 10 mins photoirradiation-induced damage in mouse L929 cells assessed as survival at 18 uM by MTT assay. The class given is functional. To be noted: L929, light or radiation study, read-out: Survival.
The test system of series [22] is L929. The series is described as follows: Prevention of 15 mins photoirradiation-induced damage in mouse L929 cells assessed as survival at 18 uM by MTT assay. The class given is functional. To be noted: L929, light or radiation study, 0.25 h, read-out: Survival.

With `C=CCc1ccc(OC)c(O)c1`, the Activity in the series on Liver [1] is 22%; with Liver [2], 40%; with Liver [3], 72%; with Liver [4], 61.5%.

With `COc1cc(C=O)ccc1O`, in the series on Liver [5], the Activity is 34%.

Turning to `N[C@@H](CCC(=O)N[C@@H](CS)C(=O)NCC(=O)O)C(=O)O`, in the series on Liver [6], the Activity stood at 35.6%.

`O=C1O[C@H]([C@@H](O)CO)C(O)=C1O`: the Activity in the series on Liver [6] amounted to 25.7%.

Compound `OC[C@@H](O)[C@@H](O)[C@H](O)[C@H](O)CO` returned an Activity with Liver [7] of 20.1%.

Take `C=CCc1ccc(O)c(O)c1` [HYDROXYCHAVICOL]: the Activity in the series with Liver [1] was determined as 32%; in the series on Liver [2] it was 48%; in the series with Liver [3], 86%; with Liver [4], 87%. For the same compound, the viability at 9 µM in the series with L929 [8] turned out to be 6%. In addition, the viability at 10 µM with L929 [9] was 94.2%; in the series with L929 [10], 92.2%; with L929 [11], 82.9%. For the same compound, the viability at 5 µM turned out to be 89.1% with L929 [12], 88.3% in the series with L929 [13] and 85.4% in the series with L929 [14]. Moreover, in series [15], the viability at 20 h, 5 µM turned out to be 96.2%. Further, the viability at 20 h, 10 µM in series [16] was 96.5%. In series [17], the viability at 20 h, 20 µM was determined as 75.7%.

For `CN(C)c1ccc2nc3ccc(N(C)C)cc3[s+]c2c1` [METHYLENE BLUE ANHYDROUS], the viability at 20 h, 9 µM in [18] is 102%. For the same compound, the viability at 20 h, 18 µM in series [19] is 95.3%. Further, in the series on L929 [8], the viability at 9 µM worked out at 14%. In addition, the viability at 18 µM in the series with L929 [20] amounted to 67.6%; in the series on L929 [21], 64.4%; with L929 [22] it was 48.9%.
